Measurements from ChEMBL document CHEMBL5584273, “Investigation of Isobactin Analogues of Teixobactin” (ACS Med Chem Lett, 2024).
Bridge positions count the residues as written; N and C are the ends. Square brackets hold non-standard residues; d marks the D form. Side chains are listed from the residue outwards. Peptide text beside a SMILES is read from it. I, II: the chains in the order shown. * marks the point of attachment. Ser(O-(NMe-dPhe-Ile)) = CC[C@H](C)[C@H](NC(=O)[C@@H](Cc1ccccc1)NC)C(=O)OC[C@H](N)C(=O)*; d(aIle) = CC[C@H](C)[C@@H](N)C(=O)O; dNMeF = CN[C@H](Cc1ccccc1)C(=O)O; Chg = N[C@H](C(=O)O)C1CCCCC1

Key:
Staphylococcus aureus [1] = assay: Antibiotic activity against methicillin-resistant Staphylococcus aureus ATCC 700698 assessed as inhibition of bacterial growth incubated for 16 hrs in presence of 0.002% polysorbate 80; assay type: functional
Method in brief: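 Overnight culture from glycerol stock in brain heart infusion broth at 37 °C with shaking; all media contain 0.002% polysorbate 80. DMSO stock (1 mg/mL) diluted in medium; 2-fold series, final 8–0.0078 μg/mL; inoculum ~5 × 10^5 CFU/mL (OD600-normalised).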

Enterococcus faecalis = assay: Antibiotic activity against vancomycin-resistant Enterococcus faecalis ATCC 51299 assessed as inhibition of bacterial growth incubated for 16 hrs in presence of 0.002% polysorbate 80; assay type: functional
Bacillus subtilis = assay: Antibiotic activity against Bacillus subtilis ATCC 6051 assessed as inhibition of bacterial growth incubated for 16 hrs in presence of 0.002% polysorbate 80; assay type: functional
Method in brief: (§1)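 Broth microdilution in media containing 0.002% polysorbate 80. Overnight cultures were grown at 37 °C with shaking in Mueller-Hinton broth. Inoculum was set from background-corrected OD600 to about 5 × 10^5 CFU/mL final. 2-fold dilutions gave final 8 to 0.0078 μg/mL from a DMSO stock. Plates were incubated 16 h at 37 °C and OD600 was read. MIC is the lowest concentration with no growth. Run in quadruplicate technical replicates.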

Staphylococcus aureus [2] = assay: Antibiotic activity against methicillin-sensitive Staphylococcus aureus ATCC 29213 assessed as inhibition of bacterial growth incubated for 16 hrs in presence of 0.002% polysorbate 80; assay type: functional
Method in brief: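 Overnight culture from glycerol stock in Mueller-Hinton broth at 37 °C with shaking; all media contain 0.002% polysorbate 80. DMSO stock (1 mg/mL) diluted in medium; 2-fold series, final 8–0.0078 μg/mL; inoculum ~5 × 10^5 CFU/mL (OD600-normalised).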

Escherichia coli = assay: Antibiotic activity against Escherichia coli ATCC 10798 assessed as inhibition of bacterial growth incubated for 16 hrs in presence of 0.002% polysorbate 80; assay type: functional; method in brief: as §1
[3] = system: Staphylococcus epidermidis; assay: Antibiotic activity against Staphylococcus epidermidis ATCC 14990 assessed as inhibition of bacterial growth incubated for 16 hrs in presence of 0.002% polysorbate 80; assay type: functional
Method in brief: as §1, with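 “final.” for “final. 2-fold dilutions gave final 8 to 0.0078 μg/mL from a DMSO stock.”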

[4] = Solubility in PBS buffer at pH 7.4 at 0.5 mg/ml by HPLC analysis; assay type: physicochemical
HeLa = assay: Cytotoxicity against human HeLa cells at 50 uM by promega cytotox-glo assay; assay type: toxicity, cell-based
Method in brief: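 HeLa cells were exposed to compound at concentrations up to 50 μM. Cytotoxicity was read with the Cytotox-Glo luminescent assay.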

Erythrocyte = assay: Hemolytic activity in human Red blood cell at 25 microg/ml in absence of polysorbate 80; assay type: toxicity, cell-based; conditions: dose 25 µg/ml
Method in brief: (§2)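 Human red blood cells were tested with and without 0.002% polysorbate 80. Triton X-100 served as the 100% lysis control and water (vehicle) as the 0% lysis control. 1.25 μM melittin was an added positive control.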

[5] = Hemolytic activity in human Red blood cell assessed as hemolysis at 100 microg/ml in presence of 0.002% polysorbate 80 relative to control; assay type: toxicity, cell-based, Erythrocyte; conditions: red blood cells (erythrocytes), at 100 µg/mL, read-out: Activity; method in brief: as §2

Molecule `CC[C@H](C)[C@H](NC(=O)[C@@H](Cc1ccccc1)NC)C(=O)N[C@@H](CO)C(=O)N[C@H](CCC(N)=O)C(=O)N[C@@H](C(=O)N[C@H](C(=O)OC[C@H](N)C(=O)N[C@H]1C(=O)N[C@@H](C)C(=O)N[C@@H](C[C@H]2CNC(=N)N2)C(=O)N[C@@H]([C@@H](C)CC)C(=O)O[C@H]1C)[C@@H](C)CC)[C@@H](C)CC` has an MIC (Staphylococcus aureus [1]) of 0.5 mg/L, an MIC (Enterococcus faecalis) of 0.5 mg/L and an MIC (Bacillus subtilis) of 0.062 mg/L. It also gave an MIC (Staphylococcus aureus [2]) of 0.5 mg/L, an MIC (Escherichia coli) of over 8 mg/L and an MIC [3] of 0.25 mg/L.

For `CC[C@H](C)[C@H](NC(=O)[C@@H](Cc1ccccc1)NC)C(=O)N[C@@H](CO)C(=O)N[C@H](CCCNC(=N)N)C(=O)N[C@@H](C(=O)N[C@H](C(=O)N[C@@H](CO)C(=O)N[C@H]1C(=O)N[C@@H](C)C(=O)N[C@@H](C2CCCCC2)C(=O)N[C@@H]([C@@H](C)CC)C(=O)O[C@H]1C)[C@@H](C)CC)[C@@H](C)CC`, the solubility [4] was “Insoluble”, the Activity (HeLa) was “Toxic” and the MIC [3] was 0.125 mg/L.

`CC[C@H](C)[C@H](NC(=O)[C@@H](Cc1ccccc1)NC)C(=O)N[C@@H](CO)C(=O)N[C@H](CCCNC(=N)N)C(=O)N[C@@H](C(=O)N[C@H](C(=O)N[C@@H](CO)C(=O)N[C@H]1C(=O)N[C@@H](C)C(=O)N[C@@H](CC(C)C)C(=O)N[C@@H]([C@@H](C)CC)C(=O)O[C@H]1C)[C@@H](C)CC)[C@@H](C)CC` gave an MIC (Staphylococcus aureus [2]) of 0.25 mg/L.

Molecule `CC[C@H](C)[C@H](NC(=O)[C@@H](Cc1ccccc1)NC)C(=O)OC[C@H](N)C(=O)N[C@H](CCCNC(=N)N)C(=O)N[C@@H](C(=O)N[C@H](C(=O)OC[C@H](N)C(=O)N[C@H]1C(=O)N[C@@H](C)C(=O)N[C@@H](CC(C)C)C(=O)N[C@@H]([C@@H](C)CC)C(=O)O[C@H]1C)[C@@H](C)CC)[C@@H](C)CC` (H-S([Ile-d(aIle)-dR-Ser(O-(NMe-dPhe-Ile))])[dT]ALI; ester 2-C) has an MIC (Staphylococcus aureus [1]) of 1 mg/L and an MIC (Bacillus subtilis) of 0.016 mg/L.

For `CC[C@H](C)[C@H](NC(=O)[C@@H](Cc1ccccc1)NC)C(=O)OC[C@H](N)C(=O)N[C@H](CCCNC(=N)N)C(=O)N[C@@H](C(=O)N[C@H](C(=O)OC[C@H](N)C(=O)N[C@H]1C(=O)N[C@@H](C)C(=O)N[C@@H](C2CCCCC2)C(=O)N[C@@H]([C@@H](C)CC)C(=O)O[C@H]1C)[C@@H](C)CC)[C@@H](C)CC` (H-S([Ile-d(aIle)-dR-Ser(O-(NMe-dPhe-Ile))])[dT]A[Chg]I; ester 2-C), the MIC (Staphylococcus aureus [1]) was 1 mg/L, the solubility [4] was “Insoluble” and the MIC (Enterococcus faecalis) was 1 mg/L. The MIC (Bacillus subtilis) was 0.125 mg/L, the Activity (HeLa) was “Toxic” and the Activity (Erythrocyte) was “Non-Toxic”. It also gave a hemolysis at 100 microg/ml [5] of 0%.

Work on `CC[C@H](C)[C@H](NC(=O)[C@H](NC(=O)[C@@H](CCCNC(=N)N)NC(=O)[C@@H](N)COC(=O)[C@@H](NC(=O)[C@@H](Cc1ccccc1)NC)[C@@H](C)CC)[C@@H](C)CC)C(=O)N[C@@H](CO)C(=O)N[C@H]1C(=O)N[C@@H](C)C(=O)N[C@@H](CC(C)C)C(=O)N[C@@H]([C@@H](C)CC)C(=O)O[C@H]1C` (H-S([Ile-dNMeF])[dR][d(aIle)]IS[dT]ALI; ester 6-C) yielded an MIC (Staphylococcus aureus [1]) of 0.5 mg/L, an MIC (Bacillus subtilis) of 0.008 mg/L and an MIC [3] of 0.031 mg/L.

With `CC[C@H](C)[C@H](NC(=O)[C@H](NC(=O)[C@@H](CCCNC(=N)N)NC(=O)[C@@H](N)COC(=O)[C@@H](NC(=O)[C@@H](Cc1ccccc1)NC)[C@@H](C)CC)[C@@H](C)CC)C(=O)N[C@@H](CO)C(=O)N[C@H]1C(=O)N[C@@H](C)C(=O)N[C@@H](C2CCCCC2)C(=O)N[C@@H]([C@@H](C)CC)C(=O)O[C@H]1C` (H-S([Ile-dNMeF])[dR][d(aIle)]IS[dT]A[Chg]I; ester 6-C) the solubility [4] was “Insoluble”, the MIC (Enterococcus faecalis) was 1 mg/L and the Activity (HeLa) was “Toxic”. For the same molecule, the Activity (Erythrocyte) was “Non-Toxic” and the hemolysis at 100 microg/ml [5] was 0%.

`CC[C@H](C)[C@H](NC(=O)[C@@H](Cc1ccccc1)NC)C(=O)N[C@@H](CO)C(=O)N[C@H](CCCNC(=N)N)C(=O)N[C@@H](C(=O)N[C@H](C(=O)OC[C@H](N)C(=O)N[C@H]1C(=O)N[C@@H](C)C(=O)N[C@@H](CC(C)C)C(=O)N[C@@H]([C@@H](C)CC)C(=O)O[C@H]1C)[C@@H](C)CC)[C@@H](C)CC` (I: H-[dNMeF]IS[dR][d(aIle)]I / II: H-S[dT]ALI; ester I:C-II:1, II:2-II:C) gave an MIC (Enterococcus faecalis) of 1 mg/L, an MIC (Staphylococcus aureus [2]) of 0.125 mg/L and an MIC [3] of 0.016 mg/L.

In the case of `CC[C@H](C)[C@H](NC(=O)[C@@H](Cc1ccccc1)NC)C(=O)N[C@@H](CO)C(=O)N[C@H](CCCNC(=N)N)C(=O)N[C@@H](C(=O)N[C@H](C(=O)OC[C@H](N)C(=O)N[C@H]1C(=O)N[C@@H](C)C(=O)N[C@@H](C2CCCCC2)C(=O)N[C@@H]([C@@H](C)CC)C(=O)O[C@H]1C)[C@@H](C)CC)[C@@H](C)CC` (I: H-[dNMeF]IS[dR][d(aIle)]I / II: H-S[dT]A[Chg]I; ester I:C-II:1, II:2-II:C), the MIC (Staphylococcus aureus [1]) is reported as 1 mg/L, the solubility [4] is reported as “Insoluble” and the Activity (HeLa) is reported as “Toxic”. The Activity (Erythrocyte) was “Non-Toxic”, the hemolysis at 100 microg/ml [5] was 0% and the MIC (Staphylococcus aureus [2]) was 1 mg/L.

Molecule `CN[C@H](CC(C)C)C(=O)N[C@H]1C(=O)N[C@@H](CC(N)=O)C(=O)N[C@H]2C(=O)N[C@H]3C(=O)N[C@H](C(=O)N[C@H](C(=O)O)c4cc(O)cc(O)c4-c4cc3ccc4O)[C@H](O)c3ccc(c(Cl)c3)Oc3cc2cc(c3O[C@@H]2O[C@H](CO)[C@@H](O)[C@H](O)[C@H]2O[C@H]2C[C@](C)(N)[C@H](O)[C@H](C)O2)Oc2ccc(cc2Cl)[C@H]1O` [VANCOMYCIN] has an MIC (Enterococcus faecalis) of over 8 mg/L and an MIC (Bacillus subtilis) of 0.5 mg/L.
